One may read the solubility as the concentration that dissolves in the medium under given conditions. In general, pKa refers to the pH at which an ionisable group is half protonated. Higher therefore signals a group that holds its proton tightly. The efflux ratio is the permeability from basolateral to apical divided by that in the opposite direction, in the common usage.

This is an account of results in publication PMC11903327 (Clinical and Translational Science, 2025).

The conditions of data set [1]: clinical dose of 5 mg; cited from earlier work.
Data set [2] is classed as in vivo, human. The note with it: for CL/F: arithmetic mean (SD). The procedure, abridged: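 Healthy nonsmoking adults aged 18–55, BMI 18–29 kg/m2. Randomized fed/fasted crossover: single 5 mg oral dose fasted or 30 min after a high-fat breakfast (~800–1000 kcal, 50% fat), with ≥14-day washout. Period 3: rabeprazole 40 mg QD with breakfast for 6 days, then fasted 1 h before dosing. Plasma sampled pre-dose to 168 h, LC-MS/MS (1.00–750 ng/mL). Noncompartmental PK; mixed-effects geometric LSM ratios, 90% CIs.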

The format of data set [3] is in vivo, human.
A short description of data set [4]: In vitro aqueous solubility in buffer systems across pH 1 to 6.8. The class given is physicochemical. The note with it: 37 °C, thermodynamic from solid.
A further data set can be described thus: pKa. The class given is physicochemical.
A short description of data set [5]: Biopharmaceutical classification system. Particulars: based on low aqueous solubility and high in vitro permeability. The data set is classed as physicochemical.
Data set [6] in a line: Clinical mass balance study with radiolabelled fruquintinib. The data set is classed as in vivo, human. The note with it: single 5 mg dose in humans; inferred from metabolic profile.
Data set [7] deals with colorectal adenocarcinoma‐2 cell. Particulars: colorectal adenocarcinoma-2 cells; cited from earlier work.
For data set [8] the following is noted: single oral radiolabeled fruquintinib 5 mg; cited from earlier work.
The conditions of data set [9]: healthy Chinese subjects, fruquintinib 4 mg, cited from earlier work.
The conditions of data set [10]: ref Takeda data on file, cited from earlier work.
For data set [11] the following is noted: healthy subjects, cited from earlier work.
The conditions of data set [12]: Phase 1 dose-escalation study, QD dosing; cited from earlier work.

Molecules are shown by their SMILES. In brackets after ≈: the same amount, converted by molar mass. Like-named read-outs stand apart in the source and are kept apart here. A value given as a limit tells only on which side of the number the result lay.

Turning to `CNC(=O)c1ccccc1Sc1ccc2c(/C=C/c3ccccn3)n[nH]c2c1` [axitinib], in [1], the “DDI (based on AUC) when combined with rabeprazole” value was “no clinically meaningful DDI” and the food effect result was “no clinically meaningful food effect”.

Regarding `CNC(=O)c1c(C)oc2cc(Oc3ncnc4cc(OC)c(OC)cc34)ccc12` [Fruquintinib], the “time after dosing at which peak concentrations were achieved” value in data set [2] (fruquintinib 5 mg oral, under fed and fasted conditions) is reported as “approximately 4 h”. For the same compound, the “effects of food or rabeprazole on fruquintinib PK” value in data set [2] (healthy subjects, fruquintinib 5 mg) is given as “No clinically relevant effects”. Also, the Tmax is 0.5 h in data set [2] (human, plasma, oral); 4 h in [2] (human, plasma, po, 5 mg); 4.00 (2.00–6.00) h in [2] (single oral fruquintinib 5 mg, fed (high-fat meal), median (minimum–maximum)). Besides, the CL/F in data set [2] (single oral fruquintinib 5 mg + rabeprazole 40 mg, fasted) is recorded as 15.6 (4.59) mL/min; in data set [2] (single oral fruquintinib 5 mg, fasted (reference)), 17.1 (5.22) mL/min; in data set [2] (single oral fruquintinib 5 mg, fed (high-fat meal)), 16.3 (4.32) mL/min. Further, the “relation of AEs to fruquintinib” value in data set [3] (all five AEs) is reported as “not related”. In addition, the “severity of AEs” value in data set [3] (all five AEs) is listed as “mild”. Further, the “subjects reporting AEs” value in [3] (four of 14 subjects, five AEs, all treatment periods) turned out to be 29%. Also, the “changes in chemistry, hematology, urinalysis and coagulation laboratory test results” value in data set [3] (over time during the study) is reported as “no clinically significant changes”. Moreover, the tolerability result in data set [3] (with or without food or with rabeprazole) is “well tolerated”. Also, the solubility at 48 h in [4] (pH 1, simulated gastric fluid) was 130 µg/mL (≈ 330 µM); in data set [4] (pH 4.5, aqueous buffer) it was 0.9 µg/mL (≈ 2.29 µM); in data set [4] (pH 6.8, aqueous buffer) it was 0.9 µg/mL (≈ 2.29 µM). Moreover, the pKa in the data set “pKa” amounted to 2.78. The “biopharmaceutical classification system (BCS) class” value in data set [5] was “class 2”. In addition, the “fraction of the dose absorbed” value in data set [6] was over 85%. In [7], the apical-to-basolateral apparent permeability was 30 ×10⁻⁶ cm/s. Further, the efflux ratio in data set [7] is given as about 1. Moreover, in [8], the “dose recovered in feces” value is listed as 30%. For the same compound, the “unchanged fruquintinib in feces, of the administered dose” value in [8] is on record as 5.34%. Also, the “unchanged fruquintinib in urine, of the administered dose” value in data set [8] is 0.50%. Besides, the “effect of a high-fat meal on the PK of fruquintinib” value in data set [9] is listed as “no clinically significant effect”. The “least squares GMR (90% CI) for AUC0-inf” value in [9] (high-fat meal vs fasted) is recorded as 97.2% (94.0%–100.4%). The “least squares GMR (90% CI) for Cmax” value in data set [9] (high-fat meal vs fasted) was 82.9% (76.7%–89.5%). For the same compound, the “time stable in simulated gastric fluids” value in [10] (simulated gastric fluids) is reported as “at least 1 h”. In [10] (simulated intestinal fluids), the “time stable in simulated intestinal fluids” value is on record as “at least 3 h”. Besides, the “change in fruquintinib exposure” value in data set [11] (coadministration with a CYP3A inducer) is “decreased”. The “change in fruquintinib AUC or Cmax” value in [11] (coadministration with a CYP3A inhibitor) is “no clinically meaningful change”. Besides, in data set [12], the maximum-tolerated dose is reported as 4 mg.
